{"source": "paper PMC5819594", "about": "(Nano letters, 2017)", "molecules": {"B1": {"name": "p32 (gC1qR/HABP) (protein)", "chain": "LHTDGDKAFVDFLSDEIKEERKIQKHKTLPKMSGGWELELNGTEAKLVRKVAGEKITVTFNINNSIPPTFDGEEEPSQGQKVEEQEPELTSTPNFVVEVIKNDDGKKALVLDCHYPEDEVGQEDEAESDIFSIREVSFQSTGESEWKDTNYTLNTDSLDWALYDHLMDFLADRGVDNTFADELVELSTALEHQEYITFLEDLKSFVKSQ"}}, "key": {"p32 [1]": {"target": "T1, p32 (Homo sapiens, UniProt Q07021)", "T1 sequence (Q07021 74-282)": "B1 chain", "test": "fluorescence anisotropy", "assay_type": "binding"}, "tumors": {"tested_on": "tumors", "conditions": "cited from earlier work"}, "MCF10CA1a tumors [2]": {"tested_on": "MCF10CA1a tumors", "conditions": "cited from earlier work"}, "[3]": {"tested_on": "tumor vessels of treated MCF10CA1a tumors", "test": "NW homing to residual treated tumors", "assay_type": "in vivo, mice", "conditions": "for NW-positive tumor vessels: treated tumors after three weeks, five hours after last injection, n = 3/group", "how_it_was_run": "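MCF10CA1a tumor mice were treated for three weeks with FAM-labeled peptide-NWs. Five hours after the last injection, mice were perfused through the heart with PBS and tissues collected. Tumor sections were stained with anti-CD31 and DAPI and examined by confocal microscopy. Percentage of NW-positive vessels was scored in 10 random areas per section, n = 3/group, mean ±SD.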"}, "[4]": {"tested_on": "MCF10CA1a orthotopic tumor xenografts", "test": "anti-tumor efficacy, MCF10CA1a breast cancer model", "assay_type": "in vivo, human tumor cells in BALB/c nude mice", "conditions": "for reduction of tumor volume versus PBS: i.v. every other day for 3 weeks, 7.5 mg of iron/kg, at three weeks"}, "[5]": {"tested_on": "tumor blood vessels (CD31)", "test": "CD31 blood vessel count in treated tumors", "assay_type": "in vivo", "conditions": "n = 3 mice per group; for average blood vessel count: CD31, 10 random fields at 20×", "how_it_was_run": "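Residual MCF10CA1a orthotopic tumors came from nude mice given peptide-coated NWs i.v. every other day for 3 weeks (7.5mg iron/kg), with a PBS control. Sections were stained with anti-CD31 and imaged by confocal microscopy. Vessels per field were counted, and groups were compared by one-way ANOVA with Tukey's post hoc test.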"}, "glioblastomas": {"tested_on": "glioblastomas", "conditions": "mice, cited from earlier work"}, "MCF10CA1a tumors [6]": {"tested_on": "MCF10CA1a tumors", "test": "tumor homing of homing peptide-D[KLAKLAK]2-NWs, MCF10CA1a", "assay_type": "in vivo, human tumor cells in BALB/c nude mice", "conditions": "for tumor homing and penetration of chimeric peptide-NWs: confocal microscopy"}, "p32 [7]": {"target": "T1, p32", "conditions": "LyP-1 linearized; no reference given; cited from earlier work"}, "tumor macrophages": {"tested_on": "tumor macrophages", "conditions": "LyP-1 alone, without drug, tumor macrophages in particular; cited from earlier work"}, "[8]": {"tested_on": "tumor-associated macrophages/myeloid cells", "conditions": "ref Laakkonen et al., 2004; Fogal et al., 2008; cited from earlier work"}, "MCF10CA1a tumors [9]": {"tested_on": "MCF10CA1a tumors", "test": "TUNEL staining of treated tumors", "assay_type": "in vivo, human tumor cells in BALB/c nude mice", "conditions": "treated tumors after three weeks"}, "MMTV-PyMT tumors": {"tested_on": "MMTV-PyMT tumors", "test": "tumor homing in MMTV-PyMT model", "assay_type": "in vivo, mouse", "conditions": "MMTV-PyMT transgenic breast cancer mice"}, "[10]": {"conditions": "mouse, in vivo"}, "[11]": {"tested_on": "MCF10CA1a cultured tumor cells", "test": "cell death and caspase-3 activation in cultured tumor cells", "assay_type": "cell-based, human", "conditions": "Figure S8"}, "MCF10CA1a tumors [12]": {"tested_on": "MCF10CA1a tumors", "test": "histology", "assay_type": "in vivo, human tumor cells in BALB/c nude mice", "conditions": "end of 3-week treatment, H&E", "how_it_was_run": "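Orthotopic MCF10CA1a xenografts in BALB/c nude mice were treated i.v. with peptide-coated NWs every other day for 3 weeks at 7.5mg iron/kg. At the end of treatment, residual tumors were sectioned and stained with hematoxylin and eosin.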"}, "[13]": {"tested_on": "4T1 mouse breast cancer tumors", "test": "tumor homing in 4T1 model", "assay_type": "in vivo", "conditions": "4T1 breast tumor model", "how_it_was_run": "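4T1 cells were maintained in DMEM with 10% FBS and 1% Glutamine-Pen-Strep at 37°C/5% CO2. 1 × 10^6 cells were implanted subcutaneously in the flanks of 4-week-old BALB/c mice. Peptide-coated NWs were assessed for homing to tumor vasculature and extravascular tumor tissue.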"}, "NRP-1": {"tested_on": "NRP-1", "test": "peptide binding to NRP-1 before and after uPA treatment", "conditions": "control peptide with active CendR motif, with and without uPA"}, "LinTT1": {"target": "T2, LinTT1 (also: FAM-labeled)", "T2 chain": "AKRGARSTA", "test": "fluorescence anisotropy"}}, "note": "Entries after “also recorded” stand apart in the source; their conditions may differ. No end group written: not given here."}
{"molecule": "AKRGARSTA [LinTT1]", "values": [{"measurement": "Kd", "setting": "p32 [1]", "result": 8.7, "unit": "µM"}]}
{"molecule": "CGKRK", "values": [{"measurement": "tumor homing and penetration of free peptide", "setting": "tumors; CGKRK (no reference at the statement)", "result": "does not extravasate and penetrate beyond tumor vessels"}]}
{"molecule": "CGKRK-D[KLAKLAK]2 [CGKRK-D[KLAKLAK]2-NWs, reference compound]", "values": [{"measurement": "tumor homing of CGKRK-D[KLAKLAK]2-NWs (as shown previously)", "setting": "MCF10CA1a tumors [2]", "result": "accumulated in tumor blood vessels, without penetrating into extravascular tumor tissue"}, {"measurement": "NW-positive tumor vessels", "setting": "[3]", "result": 20, "unit": "%"}, {"measurement": "reduction of tumor volume versus PBS", "setting": "[4]", "result": "about 50%"}, {"measurement": "average blood vessel count", "setting": "[5]", "result": "almost similar to LinTT1NW"}, {"measurement": "lifespan in glioblastoma", "setting": "glioblastomas; more aggressive glioblastoma model", "result": "a substantial prolongation of the lifespan of the mice"}, {"measurement": "tumor growth in glioblastoma", "setting": "glioblastomas; one glioblastoma model", "result": "the growth of tumors was essentially completely suppressed"}]}
{"molecule": "CGKRKRA-D[KLAKLAK]2 [CGKRKRA-D[KLAKLAK]2-NWs]", "values": [{"measurement": "tumor homing and penetration of chimeric peptide-NWs", "setting": "MCF10CA1a tumors [6]", "result": "primarily localized with tumor blood vessels similar to LyP1"}]}
{"molecule": "CGNKRTRGC [LyP-1]", "values": [{"measurement": "p32-binding activity", "setting": "p32 [7]", "result": "no detectable p32-binding activity"}, {"measurement": "tumor homing and penetration of LyP-1", "setting": "tumors", "result": "capable of penetrating into tumors and accumulates in the extravascular tumor tissue"}, {"measurement": "apoptosis in cells that take up the peptide", "setting": "tumor macrophages", "result": "causes apoptosis in the cells that take up the peptide most avidly, tumor macrophages in particular"}, {"measurement": "overlap with tumor-associated macrophages/myeloid cells", "setting": "[8]", "result": "substantial overlap with tumor-associated macrophages/myeloid cells in tumor tissue"}]}
{"molecule": "CGRKR(NH2)-D[KLAKLAK]2 [CGRKR(NH2)-D[KLAKLAK]2-NWs]", "values": [{"measurement": "tumor homing and penetration of chimeric peptide-NWs", "setting": "MCF10CA1a tumors [6]", "result": "primarily localized with tumor blood vessels similar to LyP1"}]}
{"molecule": "LinTT1-D[KLAKLAK]2 [LinTT1-D[KLAKLAK]2-NWs]", "values": [{"measurement": "tumor homing and penetration of chimeric peptide-NWs", "setting": "MCF10CA1a tumors [6]", "result": "highly effective in extravasating and penetrating tumor parenchyma; also recorded: superior to other chimeric peptide-NWs; also recorded: partially co-localize with tumor blood vessels (CD31), but most of the NWs are outside the blood vessels in the extravascular tumor tissue"}, {"measurement": "tumor accumulation relative to CGKRK-D[KLAKLAK]2-NWs", "setting": "MCF10CA1a tumors [6]; quantified NW fluorescence", "result": "over 7 fold"}, {"measurement": "NW-positive tumor vessels", "setting": "[3]", "result": "Approximately 68%"}, {"measurement": "accumulation in treated tumors", "setting": "[3]; tumors treated with LinTT1D(KLAKLAK)2-NWs for 3 weeks", "result": "no apparent decline in accumulation"}, {"measurement": "apoptosis by TUNEL staining", "setting": "MCF10CA1a tumors [9]", "result": "apoptosis in the LinTT1D[KLAKLAK]2-NW tumor rims, where it co-localized with the NWs"}, {"measurement": "tumor homing, MMTV-PyMT", "setting": "MMTV-PyMT tumors", "result": "efficiently homed to the vasculature of the 4T1 and MMTV-PyMT tumors, accumulating also in extravascular tumor tissue"}, {"measurement": "anti-tumor activity", "setting": "[4]; 3 weeks, 7.5 mg of iron/kg i.v. every other day", "result": "essentially no tumor growth; also recorded: more effective than the previous NPs"}, {"measurement": "reduction of tumor volume versus PBS", "setting": "[4]", "result": "about 90%"}, {"measurement": "mice in which tumor seemed to have disappeared", "setting": "[4]; one of two experiments, 3 weeks", "result": "four out of 6 mice"}, {"measurement": "tumors regressed", "setting": "[4]; proportion of tumors, LinTT1D(KLAKLAK)2-NW group", "result": "10/14"}, {"measurement": "toxicity", "setting": "[10]", "result": "no significant toxicity"}, {"measurement": "cell death and caspase-3 activation", "setting": "[11]", "result": "cell death accompanied by activation of caspase-3"}, {"measurement": "necrosis and apoptotic nuclei in residual tumors", "setting": "MCF10CA1a tumors [12]", "result": "extensive necrosis and a thin rim of tumor tissue around the necrotic core that contained many apparently apoptotic nuclei"}, {"measurement": "average blood vessel count", "setting": "[5]", "result": "marked reduction of blood vessels"}, {"measurement": "reduction of blood vessels versus PBS control", "setting": "[5]; CD31, after treatment", "result": "more than 6 fold"}, {"measurement": "tumor homing, 4T1", "setting": "[13]", "result": "efficiently homed to the vasculature of the 4T1 and MMTV-PyMT tumors, accumulating also in extravascular tumor tissue"}]}
{"molecule": "RPARPAR", "values": [{"measurement": "binding to NRP-1 regardless of uPA", "setting": "NRP-1", "result": "bound only to NRP-1 regardless of uPA treatment"}]}
{"molecule": "B1", "values": [{"measurement": "Kd", "setting": "LinTT1", "result": 8.7, "unit": "µM"}]}
